Measured values from ChEMBL document CHEMBL3272176, “Nucleic acids. 16. Orally active derivatives of ara-cytidine” (1976).

What was measured:
L1210 [1] = test: Antitumor activity against mouse L1210 cells allografted in mouse assessed as increase in life span at 100 umol/kg/day, po using saline vehicle for 5 days 24 hrs after tumor inoculation; format: functional
In short: (§1)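 Mice were inoculated ip on day 0 with 1×10^6 L1210 cells each. Dosing started 24 h later, once daily for 5 days, in groups of eight. Survival was recorded to the nearest day. %ILS was calculated from median survival of treated vs control groups, with ≥25% counted as significant. For the plain-saline and HCl vehicles, compound was first wetted with a few drops of ethanol (<5% v/v).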

L1210 [2] = test: Antitumor activity against mouse L1210 cells allografted in mouse assessed as increase in life span at 200 umol/kg/day, po using saline vehicle for 5 days 24 hrs after tumor inoculation; format: functional; in short: as §1
L1210 [3] = test: Antitumor activity against mouse L1210 cells allografted in mouse assessed as increase in life span at 400 umol/kg/day, po using saline vehicle for 5 days 24 hrs after tumor inoculation; format: functional; in short: as §1
Rattus norvegicus [4] = test: Immunosuppression activity in rat assessed as reduction of adjuvant-induced acute inflammation administered po twice daily on days 0 to 14
Rattus norvegicus [5] = test: Immunosuppression activity in rat assessed as reduction of adjuvant-induced polyarthritis administered po twice daily on days 0 to 14 measured on day 21
Rattus norvegicus [6] = test: Immunosuppression activity in rat assessed as reduction of adjuvant-induced polyarthritis administered po twice daily for days 0 to 14 measured on day 15
L1210 [7] = test: Antitumor activity against mouse L1210 cells allografted in mouse assessed as increase in life span at 100 umol/kg/day, po using 0.01 N HCl vehicle for 5 days 24 hrs after tumor inoculation; format: functional; in short: as §1
L1210 [8] = test: Antitumor activity against mouse L1210 cells allografted in mouse assessed as increase in life span at 200 umol/kg/day, po using 0.01 N HCl vehicle for 5 days 24 hrs after tumor inoculation; format: functional; in short: as §1
L1210 [9] = test: Antitumor activity against mouse L1210 cells allografted in mouse assessed as increase in life span at 400 umol/kg/day, po using 0.01 N HCl vehicle for 5 days 24 hrs after tumor inoculation; format: functional; in short: as §1
Rattus norvegicus [10] = test: Immunosuppression in experimental allergic encephalomyelitis rat model administered po for days 1 to 13 measured on day 17
Rattus norvegicus [11] = test: Immunosuppression activity in experimental allergic encephalomyelitis rat model administered po for days 1 to 13 measured on day 14
L1210 [12] = test: Antitumor activity against mouse L1210 cells allografted in mouse assessed as increase in life span at 100 umol/kg/day, po using 0.9% (W/V) aqueous NaCl vehicle for 5 days 24 hrs after tumor inoculation; format: functional; in short: as §1
L1210 [13] = test: Antitumor activity against mouse L1210 cells allografted in mouse assessed as increase in life span at 200 umol/kg/day, po using 0.9% (W/V) aqueous NaCl vehicle for 5 days 24 hrs after tumor inoculation; format: functional; in short: as §1
L1210 [14] = test: Antitumor activity against mouse L1210 cells allografted in mouse assessed as increase in life span at 400 umol/kg/day, po using 0.9% (W/V) aqueous NaCl vehicle for 5 days 24 hrs after tumor inoculation; format: functional; in short: as §1
L1210 [15] = test: Antitumor activity against mouse L1210 cells allografted in mouse assessed as increase in life span at 100 umol/kg/day, po using 0.9% (W/V) aqueous NaCl vehicle for 5 days 24 hrs after tumor inoculation in presence of THU 10 mg/kg/day on days 1 to 5; format: functional; in short: as §1
L1210 [16] = test: Antitumor activity against mouse L1210 cells allografted in mouse assessed as increase in life span at 200 umol/kg/day, po using 0.9% (W/V) aqueous NaCl vehicle for 5 days 24 hrs after tumor inoculation in presence of THU 10 mg/kg/day on days 1 to 5; format: functional; in short: as §1
L1210 [17] = test: Antitumor activity against mouse L1210 cells allografted in mouse assessed as increase in life span at 100 umol/kg/day, ip using 0.9% (W/V) aqueous NaCl vehicle for 5 days 24 hrs after tumor inoculation; format: functional; in short: as §1
L1210 [18] = test: Antitumor activity against mouse L1210 cells allografted in mouse assessed as increase in life span at 200 umol/kg/day, ip using 0.9% (W/V) aqueous NaCl vehicle for 5 days 24 hrs after tumor inoculation; format: functional; in short: as §1
L1210 [19] = test: Antitumor activity against mouse L1210 cells allografted in mouse assessed as increase in life span at 400 umol/kg/day, ip using 0.9% (W/V) aqueous NaCl vehicle for 5 days 24 hrs after tumor inoculation; format: functional; in short: as §1
L1210 [20] = test: Antitumor activity against mouse L1210 cells allografted in mouse assessed as increase in life span at 400 umol/kg/day, po using 0.9% (W/V) aqueous NaCl vehicle for 5 days 24 hrs after tumor inoculation in presence of THU 10 mg/kg/day on days 1 to 5
L1210 [21] = test: Antitumor activity against mouse L1210 cells allografted in mouse assessed as increase in life span at 100 umol/kg/day, po using 0.1 N HCl vehicle for 5 days 24 hrs after tumor inoculation; format: functional; in short: as §1
L1210 [22] = test: Antitumor activity against mouse L1210 cells allografted in mouse assessed as increase in life span at 200 umol/kg/day, po using 0.1 N HCl vehicle for 5 days 24 hrs after tumor inoculation; format: functional; in short: as §1
L1210 [23] = test: Antitumor activity against mouse L1210 cells allografted in mouse assessed as increase in life span at 400 umol/kg/day, po using 0.1 N HCl vehicle for 5 days 24 hrs after tumor inoculation; format: functional; in short: as §1

SMILES | inhibition (INH) (Rattus norvegicus [4]) [%] | inhibition (INH) (Rattus norvegicus [5]) [%] | inhibition (INH) (Rattus norvegicus [6]) [%] | inhibition (INH) (Rattus norvegicus [10]) [%] | inhibition (INH) (Rattus norvegicus [11]) [%] | ILS at 100 µmol/kg (L1210 [12]) [%] | ILS at 200 µmol/kg (L1210 [13]) [%] | ILS at 400 µmol/kg (L1210 [14]) [%] | further results
Cl.Nc1ccn([C@@H]2O[C@H](COC(=O)C3CC4CCN3CC4)[C@@H](O)[C@@H]2O)c(=O)n1 (stereo not given in full) | -2 | 0 | 5 | – | – | – | – | – | ILS at 100 µmol/kg (L1210 [1]): 8%; ILS at 200 µmol/kg (L1210 [2]): 0%; ILS at 400 µmol/kg (L1210 [3]): 15%
CCCCCCCCCCCCCCCC(=O)OC[C@H]1O[C@@H](n2ccc(N)nc2=O)[C@@H](O)[C@@H]1O.Cl | 13 | 6 | 11 | 13.2 | 8.1 | – | – | – | ILS at 100 µmol/kg (L1210 [7]): 46%; ILS at 200 µmol/kg (L1210 [8]): 69%; ILS at 400 µmol/kg (L1210 [9]): 92%
CCCCCCCCCCCCCCCC(=O)OC[C@H]1O[C@@H](n2ccc(NC(=O)[C@H](CCCNC(=N)N)NC(=O)CNC(=O)OC(C)(C)C)nc2=O)[C@@H](O)[C@@H]1O.Cl | 6 | – | – | 10.5 | 35.1 | 30 | 44 | 110 | –
Cl.Nc1ccn([C@@H]2O[C@H](COC(=O)c3cccnc3)[C@@H](O)[C@@H]2O)c(=O)n1 | 4 | 0 | 0 | – | – | – | – | – | ILS at 100 µmol/kg (L1210 [7]): 31%; ILS at 200 µmol/kg (L1210 [8]): 46%; ILS at 400 µmol/kg (L1210 [9]): 69%
Cl.Nc1ccn([C@@H]2O[C@H](COC(=O)c3ccccc3)[C@@H](O)[C@@H]2O)c(=O)n1 | 15 | 20 | 47 | 0 | 0 | – | – | – | ILS at 100 µmol/kg (L1210 [1]): 15%; ILS at 200 µmol/kg (L1210 [2]): 31%; ILS at 400 µmol/kg (L1210 [3]): 62%
Nc1ccn([C@@H]2O[C@H](CO)[C@@H](O)[C@@H]2O)c(=O)n1 [CYTARABINE] | -4 | 7 | 20 | – | – | 15 | 38 | 62 | ILS (L1210 [15]): 62%; ILS (L1210 [16]): 92%; ILS at 100 µmol/kg (L1210 [17]): 69%; ILS at 200 µmol/kg (L1210 [18]): 100%; ILS at 400 µmol/kg (L1210 [19]): 131%; ILS (L1210 [20]): 138%
Cl.Nc1ccn([C@@H]2O[C@H](COC(=O)C34CC5CC(CC(C5)C3)C4)[C@@H](O)[C@@H]2O)c(=O)n1 | 4 | 28 | 31 | 7.9 | 5.4 | – | – | – | ILS at 100 µmol/kg (L1210 [21]): 46%; ILS at 200 µmol/kg (L1210 [22]): 77%; ILS at 400 µmol/kg (L1210 [23]): 130%
CC(C)(C)OC(=O)NCC(=O)N[C@@H](CCCNC(=N)N)C(=O)Nc1ccn([C@@H]2O[C@H](COC(=O)C34CC5CC(CC(C5)C3)C4)[C@@H](O)[C@@H]2O)c(=O)n1.Cl | 1 | 18 | 50 | 10.5 | 5.4 | 21 | 43 | 93 | –
CC(C)(C)OC(=O)NCC(=O)N[C@@H](CCCNC(=N)N)C(=O)Nc1ccn([C@@H]2O[C@H](COC(=O)c3ccccc3)[C@@H](O)[C@@H]2O)c(=O)n1.Cl | 9 | 35 | 52 | 5.3 | 13.5 | 14 | 21 | 43 | –
